{"source": "paper PMC10692396", "about": "(Acta Pharmaceutica Sinica. B, 2023)", "key": {"[1]": {"tested_on": "intracranial glioma tumor U87MG", "assay": "Intracranial U87MG-luc tumor model in nude mice", "type": "in vivo", "settings": "for median survival time: control 41 days"}, "[2]": {"tested_on": "U251 GBM xenograft tumors", "assay": "U251 subcutaneous xenograft in nude mice", "type": "in vivo", "settings": "for expression of angiogenic markers CD31 and CD105: U251 tumor tissues; for expression of angiogenic markers CD31 and CD105 / expression of M2 phenotype macrophage marker(s) (CD206): IHC; for expression of M2 phenotype macrophage marker(s) (CD206): tumor tissue; for tumor volume reduced: U251 xenograft"}, "[3]": {"tested_on": "M2 markers CD206 and ARG1 in BMDM cells", "assay": "In vitro differentiation of BMDMs", "type": "cell-based, mouse", "settings": "BMDM stimulated with CSF1, IL4, IL13; compound 100 nmol/L, 48 h", "how_it_was_run": "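Mouse BMDMs were seeded at 2.5 × 10^6/well and grown 7 days in 10 ng/mL CSF1. CD206 and ARG1 were measured by flow cytometry. Three independent experiments, t-test.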"}, "HUVEC": {"tested_on": "HUVEC", "assay": "VEGF-stimulated cell viability", "type": "cell-based", "settings": "Homo sapiens, 72 h, read-out: IC50 HUVEC cell viability"}, "mouse glioma GL261-luc": {"tested_on": "mouse glioma GL261-luc", "assay": "Intracranial GL261-luc model in immunocompetent mice", "type": "in vivo, C57BL/6 mice", "how_it_was_run": "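Male C57BL/6 mice aged 4–6 weeks received 2 × 10^5 GL261-luc cells intracranially into the right frontal lobe. About 5 days after inoculation, mice were randomized by IVIS bioluminescence. Brain signal was then imaged once or twice weekly.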"}, "PDGFRα (V561D)": {"target": "PDGFRα (V561D) (Homo sapiens, UniProt P16234, V561D)", "assay": "ELISA kinase assay", "type": "biochemical"}, "[4]": {"tested_on": "cells with high expression of Aurora-B", "assay": "Cytotoxicity in Aurora-B high cells", "type": "cell-based", "settings": "data not shown"}, "glioma cell lines": {"tested_on": "glioma cell lines", "assay": "Cell viability", "type": "cell-based", "settings": "read-out: IC50 against glioma cell lines", "how_it_was_run": "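GL261, DBT, D283, U87MG and U251 cells were plated, left overnight, then given a range of test compound concentrations for 72 h at 37 °C, 5% CO2. Growth was read by CCK-8. D283 was grown in MEM with 10% FBS, 1% NEAA and 1% NaP. Lines were STR-authenticated.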"}, "c-Kit": {"target": "c-Kit (Homo sapiens, UniProt P10721)", "sequence (P10721 26-976)": "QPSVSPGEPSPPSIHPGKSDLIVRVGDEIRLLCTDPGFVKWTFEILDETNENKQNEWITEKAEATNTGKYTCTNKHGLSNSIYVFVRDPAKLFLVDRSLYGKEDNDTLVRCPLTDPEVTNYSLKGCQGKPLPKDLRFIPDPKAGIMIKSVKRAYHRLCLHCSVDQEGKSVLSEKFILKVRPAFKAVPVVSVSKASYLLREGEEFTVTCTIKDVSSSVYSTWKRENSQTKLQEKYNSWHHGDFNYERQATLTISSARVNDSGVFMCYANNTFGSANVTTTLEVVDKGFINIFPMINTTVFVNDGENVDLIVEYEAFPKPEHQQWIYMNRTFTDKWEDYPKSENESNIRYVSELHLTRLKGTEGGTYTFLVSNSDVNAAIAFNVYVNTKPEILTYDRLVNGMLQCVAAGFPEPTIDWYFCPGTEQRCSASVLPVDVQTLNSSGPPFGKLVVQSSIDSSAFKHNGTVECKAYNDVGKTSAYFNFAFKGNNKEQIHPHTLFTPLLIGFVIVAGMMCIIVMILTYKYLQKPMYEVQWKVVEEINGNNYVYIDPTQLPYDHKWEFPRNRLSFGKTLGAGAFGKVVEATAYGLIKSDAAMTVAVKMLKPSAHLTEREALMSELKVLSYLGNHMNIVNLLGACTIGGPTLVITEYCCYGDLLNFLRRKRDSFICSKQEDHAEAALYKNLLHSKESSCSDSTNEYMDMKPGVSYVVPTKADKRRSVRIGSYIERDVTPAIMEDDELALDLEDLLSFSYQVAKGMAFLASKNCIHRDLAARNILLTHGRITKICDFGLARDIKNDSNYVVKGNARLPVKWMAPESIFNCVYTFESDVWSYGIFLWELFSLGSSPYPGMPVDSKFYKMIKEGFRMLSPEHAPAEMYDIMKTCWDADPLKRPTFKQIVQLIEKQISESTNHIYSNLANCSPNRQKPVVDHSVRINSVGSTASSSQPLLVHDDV", "assay": "ELISA kinase assay", "type": "biochemical"}, "VEGFR-3": {"target": "VEGFR-3 (Homo sapiens, UniProt P35916)", "sequence (P35916 25-1363)": "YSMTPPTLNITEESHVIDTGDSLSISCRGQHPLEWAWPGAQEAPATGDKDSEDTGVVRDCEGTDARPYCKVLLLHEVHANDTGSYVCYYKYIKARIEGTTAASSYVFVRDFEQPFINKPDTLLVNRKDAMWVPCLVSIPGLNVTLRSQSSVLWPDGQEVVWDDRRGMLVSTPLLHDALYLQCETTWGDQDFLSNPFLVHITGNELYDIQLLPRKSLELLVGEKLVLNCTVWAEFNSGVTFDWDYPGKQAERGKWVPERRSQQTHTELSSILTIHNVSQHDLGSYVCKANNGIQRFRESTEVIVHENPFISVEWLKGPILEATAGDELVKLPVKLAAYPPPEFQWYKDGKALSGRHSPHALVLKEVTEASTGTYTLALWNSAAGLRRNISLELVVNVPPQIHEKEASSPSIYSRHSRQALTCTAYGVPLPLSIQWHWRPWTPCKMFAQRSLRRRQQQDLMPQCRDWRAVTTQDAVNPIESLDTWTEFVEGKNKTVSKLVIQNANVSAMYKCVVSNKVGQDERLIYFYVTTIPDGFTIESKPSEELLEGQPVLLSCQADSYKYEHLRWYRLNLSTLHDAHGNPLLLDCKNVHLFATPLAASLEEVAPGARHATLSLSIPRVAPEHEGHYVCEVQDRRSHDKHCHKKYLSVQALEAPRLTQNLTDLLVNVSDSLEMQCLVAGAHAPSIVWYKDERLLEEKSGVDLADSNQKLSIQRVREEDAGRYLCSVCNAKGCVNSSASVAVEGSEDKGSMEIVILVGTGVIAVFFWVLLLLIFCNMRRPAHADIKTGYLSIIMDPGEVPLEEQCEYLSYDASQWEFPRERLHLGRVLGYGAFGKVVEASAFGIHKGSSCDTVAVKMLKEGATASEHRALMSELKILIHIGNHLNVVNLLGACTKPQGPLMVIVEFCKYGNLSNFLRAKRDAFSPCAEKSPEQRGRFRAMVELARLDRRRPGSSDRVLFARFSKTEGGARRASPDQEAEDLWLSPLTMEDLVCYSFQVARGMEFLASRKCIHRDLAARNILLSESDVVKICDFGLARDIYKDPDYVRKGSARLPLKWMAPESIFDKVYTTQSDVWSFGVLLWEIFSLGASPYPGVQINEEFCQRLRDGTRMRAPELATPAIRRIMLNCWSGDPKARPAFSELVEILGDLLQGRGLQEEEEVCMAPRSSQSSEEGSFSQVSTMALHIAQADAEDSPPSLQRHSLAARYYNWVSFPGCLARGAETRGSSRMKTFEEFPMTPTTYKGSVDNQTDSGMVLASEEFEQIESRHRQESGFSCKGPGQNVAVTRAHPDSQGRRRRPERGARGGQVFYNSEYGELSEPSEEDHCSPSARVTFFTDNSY", "assay": "ELISA kinase assay", "type": "biochemical"}, "[5]": {"tested_on": "D283 medulloblastoma xenograft", "assay": "D283 subcutaneous xenograft in NOD-SCID mice", "type": "in vivo", "settings": "oral, 14 days", "how_it_was_run": "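D283 cells (5 × 106 in 200 μL, half Matrigel) were injected s.c. into the right flank of NOD-SCID mice. Mice were randomized at about 120 mm3 (n = 9/group) and dosed orally twice daily. Tumor size (caliper) and body weight were taken three times weekly. Mice were euthanized after 14 days of dosing and tumors weighed.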"}, "[6]": {"assay": "Pharmacokinetics and brain distribution", "type": "in vivo, CD-1 mice", "settings": "male, CD-1, mouse, po, 10 mg/kg", "how_it_was_run": "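Thirty male CD-1 mice were split into six groups, one per sampling time (0.5, 1, 2, 4, 8, 24 h), after a single oral 10 mg/kg dose. Plasma was taken from retro-orbital blood. Brains were collected after intracardial perfusion, rinsed in saline, blotted, weighed and homogenized in MeOH-ACN (1/1, 5 mL/g tissue).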"}, "c-Kit (D816H)": {"target": "c-Kit (D816H) (Homo sapiens, UniProt P10721, D816H)", "sequence (P10721 26-976 D816H)": "as the sequence (P10721 26-976) above, with D791H counted along it", "assay": "ELISA kinase assay", "type": "biochemical"}, "VEGFR-1": {"target": "VEGFR-1 (Homo sapiens, UniProt P17948)", "sequence (P17948 27-1338)": "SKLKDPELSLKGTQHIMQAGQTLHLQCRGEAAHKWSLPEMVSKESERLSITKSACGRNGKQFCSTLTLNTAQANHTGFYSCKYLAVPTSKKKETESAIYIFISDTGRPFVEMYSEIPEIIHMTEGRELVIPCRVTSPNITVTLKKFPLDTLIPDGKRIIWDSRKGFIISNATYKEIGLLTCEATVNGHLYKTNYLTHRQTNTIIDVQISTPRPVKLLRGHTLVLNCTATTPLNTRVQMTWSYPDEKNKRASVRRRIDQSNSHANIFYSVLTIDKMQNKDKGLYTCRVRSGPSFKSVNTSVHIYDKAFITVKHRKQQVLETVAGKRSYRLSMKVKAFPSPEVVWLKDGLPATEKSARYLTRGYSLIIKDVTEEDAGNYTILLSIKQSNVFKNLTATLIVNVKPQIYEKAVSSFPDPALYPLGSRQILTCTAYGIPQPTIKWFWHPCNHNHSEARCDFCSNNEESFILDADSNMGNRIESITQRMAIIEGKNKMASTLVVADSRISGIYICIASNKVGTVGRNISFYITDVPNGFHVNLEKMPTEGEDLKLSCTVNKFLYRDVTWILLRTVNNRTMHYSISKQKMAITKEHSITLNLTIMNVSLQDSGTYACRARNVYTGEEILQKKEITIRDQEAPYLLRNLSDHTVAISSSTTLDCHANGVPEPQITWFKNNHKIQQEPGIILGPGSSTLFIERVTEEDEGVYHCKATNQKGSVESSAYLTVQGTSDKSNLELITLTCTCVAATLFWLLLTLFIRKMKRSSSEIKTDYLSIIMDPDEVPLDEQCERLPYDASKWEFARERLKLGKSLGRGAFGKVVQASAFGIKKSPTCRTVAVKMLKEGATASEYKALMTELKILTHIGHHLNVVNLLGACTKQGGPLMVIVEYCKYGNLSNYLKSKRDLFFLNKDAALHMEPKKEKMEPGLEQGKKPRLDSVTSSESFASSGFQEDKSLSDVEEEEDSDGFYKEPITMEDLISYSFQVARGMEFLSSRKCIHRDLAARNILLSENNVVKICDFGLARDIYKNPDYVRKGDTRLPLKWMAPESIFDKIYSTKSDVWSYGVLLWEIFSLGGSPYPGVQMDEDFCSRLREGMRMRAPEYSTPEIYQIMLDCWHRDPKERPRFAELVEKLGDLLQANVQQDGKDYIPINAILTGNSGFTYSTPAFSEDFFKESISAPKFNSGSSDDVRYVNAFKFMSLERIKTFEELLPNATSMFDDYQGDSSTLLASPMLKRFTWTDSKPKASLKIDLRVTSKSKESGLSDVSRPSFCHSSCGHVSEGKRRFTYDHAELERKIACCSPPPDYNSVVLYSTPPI", "assay": "ELISA kinase assay", "type": "biochemical"}, "tube formation of HUVECs": {"tested_on": "tube formation of HUVECs", "assay": "Tube formation assay", "type": "cell-based, Human", "settings": "VEGF 100 ng/mL, 8 h, concentration-dependent", "how_it_was_run": "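HUVECs were starved 24 h, then seeded at 20,000 cells/well on growth-factor-reduced Matrigel. Graded test compound concentrations and VEGF (final 100 ng/mL) were added for 8 h. Tubes were photographed through a stereoscope at 4×.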"}, "phosphorylation of CSF1R": {"tested_on": "phosphorylation of CSF1R", "assay": "Western blot of CSF1R signaling in BMDM", "type": "cell-based, mouse", "settings": "BMDM cells, CSF1 stimulation", "how_it_was_run": "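Fresh mouse BMDMs (2.5 × 10^6/well) were grown 7 days with 10 ng/mL CSF1, with a medium change at day 3. Cells were serum-starved 6 h, given test compound for 2 h, then stimulated with 50 ng/mL CSF1 for 15 min. BCA-normalized SDS lysates were blotted for p-CSF1R, CSF1R, p-AKT and AKT. Densitometry was normalized to tubulin across three independent repeats.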"}, "panel of 328 kinases": {"tested_on": "panel of 328 kinases", "assay": "Kinase profiling, whole panel", "type": "biochemical, human", "settings": "0.1 μmol/L SYHA1813"}, "CSF1R": {"target": "CSF1R (Homo sapiens, UniProt P07333)", "sequence (P07333 20-972)": "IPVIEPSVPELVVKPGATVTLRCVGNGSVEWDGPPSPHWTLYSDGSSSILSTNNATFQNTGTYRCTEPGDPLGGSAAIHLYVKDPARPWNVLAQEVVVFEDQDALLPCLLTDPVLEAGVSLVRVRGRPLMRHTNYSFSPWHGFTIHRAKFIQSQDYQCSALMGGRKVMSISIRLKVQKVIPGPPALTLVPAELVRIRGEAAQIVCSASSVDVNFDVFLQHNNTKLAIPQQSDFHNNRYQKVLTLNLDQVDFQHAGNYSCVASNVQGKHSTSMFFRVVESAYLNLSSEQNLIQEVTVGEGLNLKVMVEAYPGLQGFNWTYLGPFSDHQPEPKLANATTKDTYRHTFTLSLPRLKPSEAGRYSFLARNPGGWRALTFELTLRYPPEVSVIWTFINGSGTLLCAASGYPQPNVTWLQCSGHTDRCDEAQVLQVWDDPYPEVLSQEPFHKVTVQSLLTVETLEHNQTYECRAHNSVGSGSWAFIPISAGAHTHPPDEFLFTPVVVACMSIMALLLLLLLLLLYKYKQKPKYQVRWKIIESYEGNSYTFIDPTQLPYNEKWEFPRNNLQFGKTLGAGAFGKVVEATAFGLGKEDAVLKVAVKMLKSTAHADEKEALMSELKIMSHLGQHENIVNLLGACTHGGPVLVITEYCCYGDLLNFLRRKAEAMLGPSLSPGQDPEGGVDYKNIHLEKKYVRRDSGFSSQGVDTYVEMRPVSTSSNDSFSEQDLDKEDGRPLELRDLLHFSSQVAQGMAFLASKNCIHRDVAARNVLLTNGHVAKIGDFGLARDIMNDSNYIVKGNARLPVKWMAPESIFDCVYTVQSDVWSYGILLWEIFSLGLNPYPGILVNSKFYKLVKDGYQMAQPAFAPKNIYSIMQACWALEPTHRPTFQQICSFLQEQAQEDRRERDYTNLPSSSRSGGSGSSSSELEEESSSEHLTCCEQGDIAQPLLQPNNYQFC", "assay": "Surface plasmon resonance", "type": "binding", "settings": "Biacore 8K, protein immobilized on CM5 chip", "how_it_was_run": "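Human CSF1R was directly immobilized on a CM5 chip (Biacore 8K), with test compound as analyte. Multi-cycle kinetics used 180 s injection and 180 s dissociation.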"}, "DBT mouse glioma [7]": {"tested_on": "DBT mouse glioma", "assay": "DBT subcutaneous model in immunocompetent mice", "type": "in vivo, BALB/c mice", "settings": "10 mg/kg twice daily", "how_it_was_run": "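BALB/c mice received 5 × 10^6 DBT cells in 200 μL PBS s.c. in the right flank. At about 120 mm3 they were randomized to control or 10 mg/kg (n = 6/group), dosed orally twice daily. Tumor size and body weight were measured three times weekly, and growth was expressed as RTV, mean ± SEM. CD8 was stained by IHC and scored by the multiplicative quick score method.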"}, "[8]": {"tested_on": "neovascularization in chick embryos", "assay": "Chicken chorioallantoic membrane", "type": "in vivo", "settings": "CAM assay, 48 h", "how_it_was_run": "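Fertilized eggs were incubated 7 days at 37 °C, 50% humidity. Suction at the broad end made a false air sac, and a 1 cm2 shell window was opened. Glass coverslips (0.5 cm × 0.5 cm) soaked in test compound or vehicle were laid between preexisting vessels, followed by a further 48 h incubation. Neovascular zones beside the coverslips were photographed under a stereomicroscope.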"}, "[9]": {"tested_on": "recurrent high-grade glioma", "assay": "First-in-human phase I trial", "type": "in vivo, patients"}, "[10]": {"tested_on": "phosphorylation of RET in tumor tissue", "assay": "RET phosphorylation in tumor tissue", "type": "in vivo", "settings": "data not shown"}, "DBT mouse glioma [11]": {"tested_on": "DBT mouse glioma", "assay": "DBT model, combination with anti-PD-1", "type": "in vivo, BALB/c mice", "settings": "SYHA1813 5 mg/kg p.o. twice daily, anti-PD-1 200 μg i.p. twice a week, or both"}}, "note": "pIC50: −log10 of the molar value."}
{"smiles": "CNC(=O)c1ccccc1Sc1ccc2c(/C=C/c3ccccn3)n[nH]c2c1", "note": "[Axitinib, reference compound]", "values": [{"measurement": "median survival time", "setting": "[1]; 40 mg/kg orally twice daily", "result": 41, "unit": "days"}, {"measurement": "expression of angiogenic markers CD31 and CD105", "setting": "[2]", "result": "effectively suppressed"}, {"measurement": "expression of M2 phenotype macrophage marker(s) (CD206)", "setting": "[2]", "result": "no significant changes"}]}
{"smiles": "FC(F)(F)c1ccc(CNc2ccc(Cc3c[nH]c4ncc(Cl)cc34)cn2)cn1", "note": "[PLX3397, reference compound]", "values": [{"measurement": "expression of M2 markers CD206 and ARG1", "setting": "[3]", "result": "significant decrease"}]}
{"smiles": "Cc1cc(NC(=O)c2cccc3cc(-c4cccc5[nH]nc(N)c45)ccc23)ccc1F", "note": "[SYHA1813, 6-(3-amino-1H-indazol-4-yl)-N-(4-fluoro-3-methylphenyl)-1-naphthamide]", "values": [{"measurement": "pIC50", "setting": "HUVEC", "result": 7.89}, {"measurement": "median survival time", "setting": "mouse glioma GL261-luc", "result": "prolonged median survival time"}, {"measurement": "pIC50", "setting": "PDGFRα (V561D)", "result": 8.62}, {"measurement": "cytotoxicity to cells with high expression of Aurora-B", "setting": "[4]", "result": "no apparent cytotoxicity"}, {"measurement": "pIC50", "setting": "glioma cell lines", "result": "< 4.70"}, {"measurement": "pIC50", "setting": "c-Kit", "result": 6.79}, {"measurement": "median survival time", "setting": "[1]; 20 mg/kg orally twice daily", "result": 54, "unit": "days"}, {"measurement": "first death of mice", "setting": "[1]; 40 mg/kg group, control Day 31", "result": 43, "unit": "days"}, {"measurement": "death of the last mouse", "setting": "[1]; 40 mg/kg group, control Day 52", "result": 75, "unit": "days"}, {"measurement": "median survival time", "setting": "[1]; 40 mg/kg orally twice daily", "result": 58.5, "unit": "days"}, {"measurement": "pIC50", "setting": "VEGFR-3", "result": 8.37}, {"measurement": "tumor growth in D283 xenograft", "setting": "[5]", "result": "effectively inhibited tumor growth"}, {"measurement": "Cmax", "setting": "[6]; brain", "result": 1210, "unit": "ng/g"}, {"measurement": "AUC(0-t)", "setting": "[6]; plasma", "result": 4540, "unit": "ng·h/mL"}, {"measurement": "Cmax", "setting": "[6]; plasma", "result": 1420, "unit": "ng/mL"}, {"measurement": "pIC50", "setting": "c-Kit (D816H)", "result": 6.87}, {"measurement": "pIC50", "setting": "VEGFR-1", "result": 8.55}, {"measurement": "tube formation of HUVECs", "setting": "tube formation of HUVECs", "result": "considerably blocked"}, {"measurement": "phosphorylation of CSF1R and activation of downstream AKT", "setting": "phosphorylation of CSF1R", "result": "dramatically blocked"}, {"measurement": "inhibition relative to the control, most of the kinases", "setting": "panel of 328 kinases", "result": "less than 80%"}, {"measurement": "expression of M2 markers CD206 and ARG1", "setting": "[3]", "result": "significant decrease"}, {"measurement": "SPR binding to CSF1R", "setting": "CSF1R", "result": "robust binding signal"}, {"measurement": "tumor volume reduced", "setting": "[2]; 5 mg/kg orally twice daily", "result": 67.7, "unit": "%"}, {"measurement": "tumor volume reduced", "setting": "[2]; 10 mg/kg orally twice daily", "result": 81.0, "unit": "%"}, {"measurement": "body weight of the animals", "setting": "[2]; U251, U87MG and D283 xenograft models", "result": "not significantly changed"}, {"measurement": "expression of angiogenic markers CD31 and CD105", "setting": "[2]", "result": "dramatically reduced"}, {"measurement": "expression of M2 phenotype macrophage marker(s) (CD206)", "setting": "[2]", "result": "significantly inhibited"}, {"measurement": "tumor growth of DBT glioma and tumor weight", "setting": "DBT mouse glioma [7]; BALB/c mice", "result": "suppressed"}, {"measurement": "CD8+ T cells in tumor tissue", "setting": "DBT mouse glioma [7]; IHC", "result": "dramatically increased"}, {"measurement": "neovascularization in chick embryos", "setting": "[8]", "result": "significantly inhibited"}, {"measurement": "Response Assessment in Neuro-Oncology (RANO)", "setting": "[9]; 5 mg once daily, 4 cycles, recurrent anaplastic oligodendrocytoma patient", "result": "stable disease"}, {"measurement": "contrast-enhancement on T1-weighted images and vasogenic edema on FLAIR images", "setting": "[9]; 15 mg/day, recurrent GBM (WHO IV) patient, first follow-up", "result": "drastic reduction"}, {"measurement": "phosphorylation of RET in tumor tissue", "setting": "[10]", "result": "rarely inhibited"}, {"measurement": "tumor growth", "setting": "DBT mouse glioma [11]", "result": "slightly inhibited"}]}
{"smiles": "Cn1nnc2c(C(N)=O)ncn2c1=O", "note": "[TMZ, temozolomide, reference compound]", "values": [{"measurement": "tumor growth in D283 xenograft", "setting": "[5]", "result": "dramatically insensitive"}]}
